From ChEMBL document CHEMBL1828615, “Synthesis of a series of 3,4-methanoarginines as side-chain conformationally restricted analogues of arginine” (Bioorg Med Chem, 2011) come the findings set out here.

The target of assay [1] is T1, Nitric oxide synthase 3 (Bos taurus) (UniProt P29473).
T1 sequence (whole entry): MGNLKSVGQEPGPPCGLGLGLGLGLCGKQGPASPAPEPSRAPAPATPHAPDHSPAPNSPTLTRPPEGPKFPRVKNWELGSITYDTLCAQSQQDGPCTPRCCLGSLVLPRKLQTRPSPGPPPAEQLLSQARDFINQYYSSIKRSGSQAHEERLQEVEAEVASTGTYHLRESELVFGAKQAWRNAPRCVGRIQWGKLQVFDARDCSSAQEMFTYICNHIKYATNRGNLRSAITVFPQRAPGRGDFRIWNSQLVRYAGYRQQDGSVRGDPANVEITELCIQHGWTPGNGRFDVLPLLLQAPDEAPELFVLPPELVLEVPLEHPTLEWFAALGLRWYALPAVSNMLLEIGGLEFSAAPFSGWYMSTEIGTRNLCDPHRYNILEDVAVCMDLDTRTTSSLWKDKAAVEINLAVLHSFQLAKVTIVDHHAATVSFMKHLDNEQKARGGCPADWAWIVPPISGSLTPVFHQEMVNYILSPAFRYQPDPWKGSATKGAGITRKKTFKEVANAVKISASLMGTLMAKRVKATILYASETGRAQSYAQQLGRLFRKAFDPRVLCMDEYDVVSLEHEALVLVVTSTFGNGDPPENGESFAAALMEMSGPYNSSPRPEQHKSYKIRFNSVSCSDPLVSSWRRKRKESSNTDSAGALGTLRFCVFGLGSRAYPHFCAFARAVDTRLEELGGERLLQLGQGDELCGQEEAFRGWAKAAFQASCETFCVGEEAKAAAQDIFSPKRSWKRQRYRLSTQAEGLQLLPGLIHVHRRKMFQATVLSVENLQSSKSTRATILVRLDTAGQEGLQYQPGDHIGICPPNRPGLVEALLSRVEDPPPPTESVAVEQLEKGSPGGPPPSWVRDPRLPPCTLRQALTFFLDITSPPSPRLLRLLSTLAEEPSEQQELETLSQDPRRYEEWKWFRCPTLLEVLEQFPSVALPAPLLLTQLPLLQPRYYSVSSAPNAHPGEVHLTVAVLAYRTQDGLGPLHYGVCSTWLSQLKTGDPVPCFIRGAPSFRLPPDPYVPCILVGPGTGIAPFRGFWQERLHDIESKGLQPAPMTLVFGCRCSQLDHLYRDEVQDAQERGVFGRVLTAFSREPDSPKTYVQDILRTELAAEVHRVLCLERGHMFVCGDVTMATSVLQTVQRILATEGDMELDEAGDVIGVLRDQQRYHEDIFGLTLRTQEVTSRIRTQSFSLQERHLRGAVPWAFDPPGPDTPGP
The assay is described as follows: Inhibition of bovine eNOS assessed as nitric oxide-mediated oxidation of haemoglobin-A0 at 300 uM using L-arginine by haemoglobin capture assay. The gist of the method: (§1)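 For eNOS (bovine) and nNOS (rat), inhibition was tested as the effect of compound on L-arginine turnover, by hemoglobin capture at 30 °C. Buffer was 100 mM HEPES (pH 7.5) with 1.0 mM CaCl₂, 600 unit/mL calmodulin, NADPH, 0.125 mg/mL ferrous hemoglobin-A₀ and H₄B. Reactions were started with enzyme, and hemoglobin-A₀ oxidation was read at 401 nm.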

Assay [2] concerns the target Nitric oxide synthase 1 (Rattus norvegicus) (UniProt P29476). The assay is described as follows: Inhibition of rat nNOS assessed as nitric oxide-mediated oxidation of haemoglobin-A0 at 300 uM using L-arginine by haemoglobin capture assay. The gist of the method: as §1
Assay [3] deals with T2, Nitric oxide synthase, inducible (Mus musculus) (UniProt P29477).
T2 sequence (whole entry): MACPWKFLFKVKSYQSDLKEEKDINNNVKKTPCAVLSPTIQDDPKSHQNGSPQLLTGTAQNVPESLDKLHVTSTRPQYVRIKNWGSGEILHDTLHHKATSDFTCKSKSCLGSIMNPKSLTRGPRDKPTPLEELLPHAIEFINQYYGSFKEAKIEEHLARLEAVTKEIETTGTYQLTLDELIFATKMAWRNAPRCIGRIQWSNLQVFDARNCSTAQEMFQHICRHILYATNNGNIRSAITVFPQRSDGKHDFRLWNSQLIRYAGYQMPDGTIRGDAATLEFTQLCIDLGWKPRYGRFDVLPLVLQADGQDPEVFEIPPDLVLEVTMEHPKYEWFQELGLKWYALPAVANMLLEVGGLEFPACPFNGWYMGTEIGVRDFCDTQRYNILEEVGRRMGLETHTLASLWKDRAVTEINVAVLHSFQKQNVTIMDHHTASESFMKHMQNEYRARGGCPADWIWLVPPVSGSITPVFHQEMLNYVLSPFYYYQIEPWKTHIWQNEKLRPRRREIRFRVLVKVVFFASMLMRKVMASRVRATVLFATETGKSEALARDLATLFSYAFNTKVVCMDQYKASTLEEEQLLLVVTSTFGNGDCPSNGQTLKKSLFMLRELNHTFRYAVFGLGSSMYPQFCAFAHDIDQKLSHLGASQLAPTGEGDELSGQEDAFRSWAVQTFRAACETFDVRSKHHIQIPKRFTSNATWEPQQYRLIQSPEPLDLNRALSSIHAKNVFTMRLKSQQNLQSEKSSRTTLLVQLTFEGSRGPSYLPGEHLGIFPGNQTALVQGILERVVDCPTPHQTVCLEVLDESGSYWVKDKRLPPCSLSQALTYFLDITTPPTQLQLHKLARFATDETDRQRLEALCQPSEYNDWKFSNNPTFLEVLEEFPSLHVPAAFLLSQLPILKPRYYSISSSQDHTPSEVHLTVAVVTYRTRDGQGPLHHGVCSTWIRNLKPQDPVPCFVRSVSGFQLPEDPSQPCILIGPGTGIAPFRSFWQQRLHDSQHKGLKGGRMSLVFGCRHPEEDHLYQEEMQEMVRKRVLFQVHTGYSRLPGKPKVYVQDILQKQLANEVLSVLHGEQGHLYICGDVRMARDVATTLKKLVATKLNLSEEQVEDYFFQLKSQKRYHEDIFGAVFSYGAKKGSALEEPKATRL
The experiment in a line: Inhibition of mouse iNOS assessed as nitric oxide-mediated oxidation of haemoglobin-A0 at 300 uM using L-arginine by haemoglobin capture assay. The gist of the method:
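Murine iNOS inhibition was measured against L-arginine as substrate in a hemoglobin capture assay at 30 °C, without calcium or calmodulin. The mix held NADPH, 0.125 mg/mL ferrous hemoglobin-A₀ and H₄B in 100 mM HEPES (pH 7.5). Enzyme addition initiated the reaction, and NO-mediated oxidation was monitored at 401 nm.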

The nature of assay [4]: Selectivity ratio of km rat nNOS to km mouse iNOS by Michaelis-Menten equation analysis.
Assay [5] in a line: Selectivity ratio of km for bovine eNOS to km for mouse iNOS by Michaelis-Menten equation analysis.

Nitric oxide synthase 1 (Rattus norvegicus), sequence (P29476 whole entry): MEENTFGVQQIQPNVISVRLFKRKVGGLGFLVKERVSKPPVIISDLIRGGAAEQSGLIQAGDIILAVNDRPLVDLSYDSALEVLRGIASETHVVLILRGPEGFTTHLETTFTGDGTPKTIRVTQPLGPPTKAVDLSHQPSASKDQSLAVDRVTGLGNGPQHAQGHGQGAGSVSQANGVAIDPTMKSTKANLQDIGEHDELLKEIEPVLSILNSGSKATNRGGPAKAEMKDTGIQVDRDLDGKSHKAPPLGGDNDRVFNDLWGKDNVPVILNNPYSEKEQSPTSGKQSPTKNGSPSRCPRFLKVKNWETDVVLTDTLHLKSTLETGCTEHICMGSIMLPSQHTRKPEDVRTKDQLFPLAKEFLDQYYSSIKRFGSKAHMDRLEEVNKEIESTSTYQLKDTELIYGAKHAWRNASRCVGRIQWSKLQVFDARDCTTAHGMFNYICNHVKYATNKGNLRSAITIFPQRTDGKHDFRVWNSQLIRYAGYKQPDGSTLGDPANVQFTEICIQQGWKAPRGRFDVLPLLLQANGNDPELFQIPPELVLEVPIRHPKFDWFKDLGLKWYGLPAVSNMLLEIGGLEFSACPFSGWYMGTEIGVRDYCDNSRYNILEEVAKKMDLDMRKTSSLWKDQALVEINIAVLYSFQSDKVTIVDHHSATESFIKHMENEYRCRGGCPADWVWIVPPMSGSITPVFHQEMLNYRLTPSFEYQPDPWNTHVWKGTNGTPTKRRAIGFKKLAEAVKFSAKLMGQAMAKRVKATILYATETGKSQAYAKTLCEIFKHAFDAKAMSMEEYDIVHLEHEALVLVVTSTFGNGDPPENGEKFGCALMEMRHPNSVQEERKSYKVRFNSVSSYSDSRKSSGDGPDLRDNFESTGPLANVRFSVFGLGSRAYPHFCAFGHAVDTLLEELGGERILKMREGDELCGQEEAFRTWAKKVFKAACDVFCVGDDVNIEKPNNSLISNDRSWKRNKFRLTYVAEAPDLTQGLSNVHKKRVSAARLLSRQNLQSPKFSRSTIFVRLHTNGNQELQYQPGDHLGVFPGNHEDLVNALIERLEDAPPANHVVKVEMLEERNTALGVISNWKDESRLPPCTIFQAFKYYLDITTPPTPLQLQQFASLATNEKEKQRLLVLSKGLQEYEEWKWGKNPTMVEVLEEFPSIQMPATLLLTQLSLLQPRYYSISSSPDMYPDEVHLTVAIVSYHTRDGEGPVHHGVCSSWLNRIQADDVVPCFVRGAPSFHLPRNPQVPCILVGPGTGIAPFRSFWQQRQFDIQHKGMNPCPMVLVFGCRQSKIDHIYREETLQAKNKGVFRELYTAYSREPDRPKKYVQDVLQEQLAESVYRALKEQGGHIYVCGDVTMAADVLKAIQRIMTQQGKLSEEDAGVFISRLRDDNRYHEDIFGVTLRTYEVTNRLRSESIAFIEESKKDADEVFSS

Usually inhibition stands for the relative decrease from the control value, in per cent. In the case of `N=C(N)NC[C@H]1C[C@@H]1[C@@H](N)C(=O)O`, the inhibition in assay [1] is 23%; in assay [2] it was 5%; in assay [3], 19%.
Consider `N=C(N)NC[C@@H]1C[C@H]1[C@H](N)C(=O)O`, for which the results for the inhibition in assay [1], in assay [2] and in assay [3] were 45%, 16% and 26%, respectively.
Consider `N=C(N)NC[C@H]1C[C@@H]1[C@H](N)C(=O)O`, for which the Ratio amounted to 2.6 in assay [4] and 5.6 in assay [5].
Regarding `N=C(N)NC[C@@H]1C[C@@H]1[C@@H](N)C(=O)O`, the inhibition in assay [1] amounted to 4%; in assay [2] it was 10%; in assay [3], 24%.
As for `N=C(N)NC[C@H]1C[C@H]1[C@@H](N)C(=O)O`, the inhibition in assay [1] is 27%; in assay [2] it was 30%; in assay [3] it was 14%.
Turning to `N=C(N)NCCC[C@H](N)C(=O)O`, the Ratio in assay [4] was determined as 3.5; in assay [5], 8.6.
The like results for `N=C(N)NC[C@H]1C[C@H]1[C@H](N)C(=O)O` were, in that order, 2.3 and 3.6.
For the compound `N=C(N)NC[C@@H]1C[C@@H]1[C@H](N)C(=O)O`, the inhibition in assay [1] stood at 16%; in assay [2], 30%; in assay [3], 22%.
Take `N=C(N)NC[C@@H]1C[C@H]1[C@@H](N)C(=O)O`: the inhibition in assay [1] turned out to be 4%; in assay [2], 13%; in assay [3], 19%.
